Measurements taken from ChEMBL document CHEMBL3822438, “Chlorin p6-Based Water-Soluble Amino Acid Derivatives as Potent Photosensitizers for Photodynamic Therapy” (J Med Chem, 2016).

Legend:
[1] = (§1) Dark toxicity in human A375 cells assessed as cell viability after 48 hrs by cell counting kit-8 based spectrophotometric analysis; parameters: species or system A-375; settings: human, A375 cells
Summary of the method: (§2)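 CCK-8 dark toxicity. 5×10^3 cells seeded in 10% FBS medium (A375 in DMEM, B16-F10 in RPMI 1640). Exposed to graded compound concentrations for 48 h at 37 °C, kept in the dark. Fresh medium and CCK-8 added for 1.5 h, then absorbance read at 450 nm to give IC50. Ratio is dark IC50 over IC50 under light.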

[2] = Dark toxicity in mouse B16F10 cells assessed as cell viability after 48 hrs by cell counting kit-8 based spectrophotometric analysis; parameters: species or system B16-F10; settings: for IC50 at 48 h: mouse, B16F10 cells; summary of the method: as §2
[3] = Ratio of IC50 for dark toxicity to IC50 for phototoxicity in human A375 cells; type: cell-based, A-375; settings: for selectivity ratio: A375 cells, read-out: Ratio IC50; summary of the method: as §2
[4] = Ratio of IC50 for dark toxicity to IC50 for phototoxicity in mouse B16F10 cells by cell counting kit-8 based spectrophotometric analysis; parameters: species or system B16-F10; settings: for selectivity ratio: B16F10 cells, read-out: Ratio IC50; summary of the method: as §2
[5] = Phototoxicity in mouse B16F10 cells assessed as cell viability after 24 hrs followed by irradiation with diode laser at 10 J/cm'2 measured after 24 hrs by cell counting kit-8 based spectrophotometric analysis; type: functional, B16-F10
Summary of the method: (§3)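 Phototoxicity by CCK-8. Cells loaded with a range of compound concentrations for 24 h at 37 °C, irradiated with a 678 nm diode laser at 10 J/cm², then incubated a further 24 h. Viability read as absorbance at 450 nm after 1.5 h with CCK-8.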

A-375 [6] = experiment: Phototoxicity in human A375 cells assessed as cell viability after 24 hrs followed by irradiation with diode laser at 10 J/cm'2 measured after 24 hrs by cell counting kit-8 based spectrophotometric analysis; type: functional; summary of the method: as §3
[7] = Aqueous solubility of the compound in PBS buffer at pH 7.4; type: physicochemical
A-375 [8] = experiment: as §1; settings: a-375; summary of the method: as §2
[9] = Ratio of IC50 for dark toxicity to IC50 for phototoxicity in mouse B16F10 cells by MTT assay; type: cell-based, B16-F10; settings: b16-f10
Summary of the method: (§4)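 B16-F10 cells in RPMI 1640 with 10% FBS. Dark arm: compound for 48 h. Light arm: compound for 24 h, then 678 nm diode laser at 10 J/cm², then a further 24 h. Read-out by MTT for 4 h, formazan dissolved in DMSO, absorbance at 490 nm. Ratio is dark IC50 over light IC50.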

[10] = Dark toxicity in mouse B16F10 cells assessed as cell viability after 48 hrs by MTT assay; type: cell-based, B16-F10; settings: b16-f10; summary of the method: as §4
[11] = Phototoxicity in mouse B16F10 cells assessed as cell viability after 24 hrs followed by irradiation with diode laser at 10 J/cm'2 measured after 24 hrs by MTT assay; type: functional, cell-based, B16-F10; settings: b16-f10; summary of the method: as §4
[12] = Mus musculus, B16-F10, light or radiation study, 24 h
[13] = Homo sapiens, A-375, light or radiation study, 24 h

| Compound | IC50 at 48 h [1] [µM] | IC50 at 48 h [2] [µM] | selectivity ratio [3] | selectivity ratio [4] | IC50 [5, 12] [µM] | IC50 (A-375 [6]; [13]) [µM] | solubility [7] [µM] | IC50 (A-375 [8]) [µM] | Ratio IC50 [9] | IC50 [10] [µM] | IC50 ([2]; b16-f10) [µM] | Ratio IC50 ([3]; a-375) | Ratio IC50 ([4]; b16-f10) | IC50 ([5]; b16-f10) [µM] | IC50 [11] [µM] | IC50 (A-375 [6]; a-375) [µM] |
| --- | --- | --- | --- | --- | --- | --- | --- | --- | --- | --- | --- | --- | --- | --- | --- | --- |
| CCC1=C(C)c2cc3[nH]c(cc4nc(c(C(=O)OC)c5[nH]c(cc1n2)c(C)c5C(=O)OC)C(CCC(=O)O)=C4C)[C@@]1(C)C3=CC=C(C(=O)OC)[C@H]1C(=O)OC | 22.8 | 15.3 | 15.5 | 16.7 | 0.92 | 1.47 | – | – | – | – | – | – | – | – | – | – |
| C=Cc1c(C)c2cc3nc(c(C(=O)OC)c4[nH]c(cc5nc(cc1[nH]2)C(C)=C5CC)c(C)c4C(=O)OC)[C@@H](CCC(=O)O)[C@@H]3C | 31.3 | 15.7 | 60.2 | 52.2 | 0.3 | 0.52 | < 1.6 | – | – | – | – | – | – | – | – | – |
| CCC1=C(C)c2cc3[nH]c(cc4nc(c(C(=O)OC)c5[nH]c(cc1n2)c(C)c5C(=O)OC)C(CCC(=O)N[C@@H](CC(=O)O)C(=O)O)=C4C)[C@@]1(C)C3=CC=C(C(=O)OC)[C@H]1C(=O)OC | > 300 | 271 | > 99.3 | 118 | 2.29 | 3.02 | – | – | – | – | – | – | – | – | – | – |
| VERTEPORFIN | – | – | – | – | – | – | – | 36.3 | 23.39 | 25 | 24.9 | 17.64 | 20.77 | 1.2 | 1.07 | 2.06 |
